Calls of active or inactive are those of the source. No cut-off for these calls is given here. Bridge positions count the residues as written; N and C are the ends. Square brackets hold non-standard residues; d marks the D form. Side chains are listed from the residue outwards. Peptide text beside a SMILES is read from it. * marks the point of attachment. ξ: configuration not given here. FITC = O=C1OC2(c3ccc(O)cc3Oc3cc(O)ccc32)c2ccc(NC(=S)*)cc21; ξtBuAla = CC(C)(C)CC(N)C(=O)O; ξD = NC(CC(=O)O)C(=O)O; ξDap = NCC(N)C(=O)O; βAla = NCCC(=O)O
Assays:
MCF7 = assay: Cytotoxicity against human MCF7 cells assessed as cell viability at 20 uM after 24 hrs by MTT assay; type: functional; details: MCF7, 24 h, read-out: Activity
[1] = target: T1, Estrogen receptor (Homo sapiens) (UniProt P03372); assay: Binding affinity to recombinant human GFP-fused ERalpha LBD (301 to 553 residues) expressed in Escherichia coli BL21(DE3) after 40 mins in presence of 17beta-estradiol by fluorescence polarization assay; details: in the assay text read “ERalpha LBD” for “GFP-fused ERalpha LBD”
T1 sequence (whole entry): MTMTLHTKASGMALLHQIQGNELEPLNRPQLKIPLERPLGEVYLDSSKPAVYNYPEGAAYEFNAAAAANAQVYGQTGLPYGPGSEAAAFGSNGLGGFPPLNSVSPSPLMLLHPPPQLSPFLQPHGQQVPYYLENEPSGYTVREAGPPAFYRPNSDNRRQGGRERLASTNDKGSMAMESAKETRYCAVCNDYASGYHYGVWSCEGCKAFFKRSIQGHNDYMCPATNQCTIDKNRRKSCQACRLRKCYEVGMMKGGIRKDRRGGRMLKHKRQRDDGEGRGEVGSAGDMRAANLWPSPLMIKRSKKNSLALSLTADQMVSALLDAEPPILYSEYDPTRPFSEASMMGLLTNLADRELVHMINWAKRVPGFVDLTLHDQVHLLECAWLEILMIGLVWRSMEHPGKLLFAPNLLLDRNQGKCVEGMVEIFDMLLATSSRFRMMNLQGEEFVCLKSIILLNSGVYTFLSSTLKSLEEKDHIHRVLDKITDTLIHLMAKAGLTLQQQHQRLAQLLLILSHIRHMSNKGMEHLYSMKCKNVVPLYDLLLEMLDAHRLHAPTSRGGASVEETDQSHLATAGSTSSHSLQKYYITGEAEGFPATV

[2] = Drug uptake in human MCF7 cells assessed per million cells at 5 uM after 3 hrs by FACS analysis; type: ADME, cell-based; details: mcf7, 3 h
Procedure, shortened: (§1)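 Adherent cells seeded overnight, then exposed to 5 μM FITC-labelled peptide or DMSO in FBS-free medium, 3 h, 37 °C. After PBS washes (three), about 10000 cells per sample analysed by flow cytometry; mean cellular fluorescence intensity calculated. More than two independent experiments, SEM.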

[3] = Drug uptake in human U2OS cells assessed per million cells at 5 uM after 3 hrs by FACS analysis; type: ADME, cell-based; procedure, shortened: as §1
[4] = target: T1, Estrogen receptor (Homo sapiens); assay: Binding affinity to recombinant human GFP-fused ERalpha LBD (301 to 553 residues) expressed in Escherichia coli BL21(DE3) in presence of ERalpha inhibitor 4-hydroxytamoxifen by ITC
Procedure, shortened: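 ITC at 25 °C. 50 μM peptide injected in 2 μL steps into 5 μM ERα LBD in 50 mM Tris pH 8.0, 150 mM NaCl, 1 mM TCEP containing 0.1 mM 4-hydroxytamoxifen instead of estradiol. Isotherm fitted.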

[5] = target: T1, Estrogen receptor (Homo sapiens); assay: Binding affinity to recombinant human GFP-fused ERalpha LBD (301 to 553 residues) expressed in Escherichia coli BL21(DE3) in presence of 17beta-estradiol by ITC
Procedure, shortened: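 ITC at 25 °C. 2 μL injections of 50 μM peptide into 5 μM ERα LBD in 50 mM Tris pH 8.0, 150 mM NaCl, 1 mM TCEP, 0.1 mM 17β-estradiol. Binding isotherm fitted for affinity.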

[6] = target: T1, Estrogen receptor (Homo sapiens); assay: Inhibition of ERalpha in human MCF7 cells assessed as downregulation of 17beta-estradiol-mediated pS2 mRNA expression at 5 uM preincubated for 4 hrs followed by 17beta-estradiol addition measured after 16 hrs by quantitative RT-PCR analysis; type: cell-based
Procedure, shortened: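 MCF-7 cells hormone-depleted 72 h in phenol red-free DMEM with 5% charcoal-treated serum, given peptides or DMSO for 4 h, then 100 nM 17β-estradiol or DMSO for 16 h. pS2 mRNA measured by quantitative RT-PCR, normalized to β-actin. Three independent experiments, mean ± SEM.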

[7] = target: T1, Estrogen receptor (Homo sapiens); assay: Inhibition of recombinant human GFP-fused ERalpha LBD (301 to 553 residues) expressed in human […] cells assessed as downregulation of 17beta-estradiol-induced transcription at 5 uM preincubated for 4 hrs followed by E2 addition measured after 20 hrs by dual luciferase reporter gene assay; type: cell-based
Procedure, shortened: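 U2OS cells in phenol red-free DMEM with 10% charcoal-stripped FBS, transfected 4 h with pEGFP-C1-ERα, 3XERE firefly luciferase reporter and pRL-TK Renilla plasmids. Peptides for 4 h, then 10 nM E2 or DMSO for 20 h. Lysates read by dual-luciferase; firefly normalized to Renilla, then to DMSO-treated control. SEM from more than two independent experiments.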

| SMILES | viability at 20 µM (MCF7) | Activity [1] | also measured |
| --- | --- | --- | --- |
| CC[C@H](C)[C@@H]1NC(=O)C[C@H](NC(=O)[C@H](CCCNC(=N)N)NC(=O)CCNC(=O)[C@H](Cc2c[nH]c3ccccc23)NC(C)=O)C(=O)NCC(C(=O)N[C@@H](CCCNC(=N)N)C(=O)NC(CC(C)(C)C)C(=O)N[C@@H](CC(C)C)C(=O)N[C@@H](CCC(N)=O)C(N)=O)NC(=O)[C@H](CC(C)C)NC1=O (some centres not stated) | 53.9% |  |  |
| CC[C@H](C)[C@@H]1NC(=O)C[C@H](NC(=O)[C@H](CCCNC(=N)N)NC(=O)CCNC(=S)Nc2ccc3c(c2)C(=O)OC32c3ccc(O)cc3Oc3cc(O)ccc32)C(=O)NCC(C(=O)N[C@@H](CCCNC(=N)N)C(=O)N[C@@H](CC(C)C)C(=O)NC(CC(C)(C)C)C(=O)N[C@@H](CCC(N)=O)C(N)=O)NC(=O)[C@H](CC(C)C)NC1=O (some centres not stated) |  | Active |  |
| CC[C@H](C)[C@@H]1NC(=O)C[C@H](NC(=O)[C@H](CCCNC(=N)N)NC(=O)CCNC(=S)Nc2ccc3c(c2)C(=O)OC32c3ccc(O)cc3Oc3cc(O)ccc32)C(=O)NCC(C(=O)N[C@@H](CCCNC(=N)N)C(=O)NC(CC(C)(C)C)C(=O)N[C@@H](CC(C)C)C(=O)N[C@@H](CCC(N)=O)C(N)=O)NC(=O)[C@H](CC(C)C)NC1=O (some centres not stated) |  | Active | Drug uptake [2]: Active; Drug uptake [3]: Active; Activity [4]: inactive; Activity [5]: Active |
| CC[C@H](C)[C@@H]1NC(=O)C(NC(=O)[C@H](CCCNC(=N)N)NC(=O)CCNC(=S)Nc2ccc3c(c2)C(=O)OC32c3ccc(O)cc3Oc3cc(O)ccc32)CNC(=O)C(CC(=O)N[C@@H](CCC(N)=O)C(=O)NC(CC(C)(C)C)C(=O)N[C@@H](CCCNC(=N)N)C(=O)NC(CC(C)(C)C)C(N)=O)NC(=O)C(CC(C)(C)C)NC1=O (stereo partly drawn) ({FITC-βAla}-R[ξDap]I[ξtBuAla][ξD]([Gln-ξtBuAla-Arg-ξtBuAla-NH2]); lactam 2-C) |  | inactive | Drug uptake [2]: Active; Drug uptake [3]: Active |
| CC[C@H](C)[C@@H]1NC(=O)C[C@H](NC(=O)[C@H](CCCNC(=N)N)NC(=O)CCNC(=O)[C@H](Cc2c[nH]c3ccccc23)NC(C)=O)C(=O)NCC(C(=O)N[C@@H](CCCNC(=N)N)C(=O)N[C@@H](CC(C)C)C(=O)N[C@@H](CC(C)C)C(=O)N[C@@H](CCC(N)=O)C(N)=O)NC(=O)C(CC(C)(C)C)NC1=O (some centres not stated) | 53.9% |  |  |
| CC[C@H](C)[C@@H]1NC(=O)C[C@H](NC(=O)[C@H](CCCNC(=N)N)NC(=O)CCNC(=O)[C@H](Cc2c[nH]c3ccccc23)NC(C)=O)C(=O)NCC(C(=O)N[C@@H](CCCNC(=N)N)C(=O)N[C@@H](CC(C)C)C(=O)NC(CC(C)(C)C)C(=O)N[C@@H](CCC(N)=O)C(N)=O)NC(=O)[C@H](CC(C)C)NC1=O (some centres not stated) | 43.1% |  |  |
| CC[C@H](C)[C@@H]1NC(=O)C[C@H](NC(=O)[C@H](CCCNC(=N)N)NC(=O)CCNC(=S)Nc2ccc3c(c2)C(=O)OC32c3ccc(O)cc3Oc3cc(O)ccc32)C(=O)NCC(C(=O)N[C@@H](CCCNC(=N)N)C(=O)N[C@@H](CC(C)C)C(=O)N[C@@H](CC(C)C)C(=O)N[C@@H](CCC(N)=O)C(N)=O)NC(=O)C(CC(C)(C)C)NC1=O (some centres not stated) |  | Active |  |
| CC[C@H](C)[C@@H]1NC(=O)C[C@H](NC(=O)[C@H](CCCNC(=N)N)NC(=O)CCNC(=O)[C@H](Cc2c[nH]c3ccccc23)NC(C)=O)C(=O)NCC(C(=O)N[C@@H](CCCNC(=N)N)C(=O)N[C@@H](CC(C)C)C(=O)N[C@@H](CC(C)C)C(=O)N[C@@H](CCC(N)=O)C(N)=O)NC(=O)[C@H](CC(C)C)NC1=O (some centres not stated) | 64.5% |  |  |
| CC[C@H](C)[C@@H]1NC(=O)C(NC(=O)[C@H](CCCNC(=N)N)NC(=O)CCNC(=O)[C@H](Cc2c[nH]c3ccccc23)NC(C)=O)CNC(=O)C(CC(=O)N[C@@H](CCC(N)=O)C(=O)NC(CC(C)(C)C)C(=O)N[C@@H](CCCNC(=N)N)C(=O)NC(CC(C)(C)C)C(N)=O)NC(=O)C(CC(C)(C)C)NC1=O (stereo partly drawn) (Ac-W[βAla]R[ξDap]I[ξtBuAla][ξD]([Gln-ξtBuAla-Arg-ξtBuAla-NH2]); lactam 4-C) | 79.2% |  | inhibition [6]: inactive; inhibition [7]: inactive |
